In ChEMBL document CHEMBL4819071, “Design, synthesis and in-vitro evaluation of fluorinated triazoles as multi-target directed ligands for Alzheimer disease” (Bioorg Med Chem Lett, 2021):
The source made the active and inactive calls. No cut-off for these calls is given here.

Experiments:
[1] = (§1) Cytotoxicity against rat PC-12 cells assessed as cell viability at 40 uM measured after 24 hrs by Alamar blue assay relative to control; type: cell-based; details: PC-12 cells, read-out: Activity
How it was run: (§2)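 PC-12 neuronal cells incubated 24 h with compound at 40 µM. Viability read with Alamar Blue and expressed as percent of untreated cells.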

[2] = biological target: T1, Amyloid-beta precursor protein (Homo sapiens, UniProt P05067); test: Inhibition of amyloid beta (1 to 42 ) (unknown origin) self aggregation at 40 uM after 24 hrs by thioflavin-T fluorescence method
How it was run: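 Aβ42 (10 µM) incubated with compound (40 µM) for 24 h at 37 °C. Fibril formation quantified by Thioflavin T and given as percent of Aβ42 left to fibrillate alone. n = 3, Dunnett test.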

PC-12 [3] = test: as §1; type: cell-based; details: pc-12, 24 h, 40 µM; how it was run: as §2
[4] = biological target: T1, Amyloid-beta precursor protein; test: Inhibition of amyloid beta (1 to 42 ) (unknown origin) self aggregation at 40 uM measured after 24 hrs in presence of copper ion by thioflavin-T fluorescence method
How it was run: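 Aβ42 (10 µM) incubated with Cu2+ (10 µM) and compound for 24 h at 37 °C with shaking at 180 rpm. Percent fibril formation determined by Thioflavin T. Compared against Aβ42 alone and Aβ42 + Cu2+ by Dunnett test. n = 3.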

[5] = Metal chelating activity assessed as Fe3+-compound complex formation by measuring hyperchromic shift at 50 uM incubated for 30 mins by UV-visible spectrophotometry
[6] = Metal chelating activity assessed as Cu2+-compound complex formation by measuring hyperchromic shift at 50 uM incubated for 30 mins by UV-visible spectrophotometry
[7] = Metal chelating activity assessed as Zn2+-compound complex formation by measuring hyperchromic shift at 50 uM incubated for 30 mins by UV-visible spectrophotometry
PC-12 [8] = test: Anti-inflammatory activity in rat PC-12 cells assessed as decrease in LPS-stimulated ROS accumulation at 40 uM measured after 24 hrs by DCFH-DA staining based FACS […] assay; type: functional, cell-based
How it was run: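 PC-12 cells inflamed with LPS (10 µg/mL), then treated with compound at 40 µM for 24 h. ROS measured by DCFDA flow cytometry. Cells gated on FSC/SSC, singlets selected (FSC area vs height), and dead cells excluded by propidium iodide. The percentage of DCFDA ROS-high live cells was taken from the FL1 vs FSC dot plot quadrant. n = 3.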

[9] = biological target: T1, Amyloid-beta precursor protein; test: Inhibition of amyloid beta (1 to 42 ) (unknown origin) self aggregation measured after 24 hrs by thioflavin-T fluorescence method
[10] = Metal chelating activity assessed as Cu2+-compound complex formation at compound:Cu2+ concentration ratio of 1:1 to 1:6 incubated for 30 mins by UV-visible spectrophotometry
How it was run: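 Compound titrated with Cu2+ at compound:Cu ratios 1:1 to 1:6 in HEPES buffer at room temperature. UV–vis spectra recorded over about 240–320 nm. Absorbance plotted against ratio and fitted linearly.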

[11] = Metal chelating activity assessed as Fe3+-compound complex formation at compound:Fe3+ concentration ratio of 1:1 to 1:5 incubated for 30 mins by UV-visible spectrophotometry
How it was run: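 Compound combined with Fe3+ at compound:Fe ratios 1:1, 1:3 and 1:5 in HEPES buffer at room temperature. UV–vis spectra recorded over about 250–350 nm.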

[12] = Metal chelating activity assessed as Zn2+-compound complex formation at incremental dose of compound incubated for 30 mins by UV-visible spectrophotometry

T1 sequence (P05067 whole entry): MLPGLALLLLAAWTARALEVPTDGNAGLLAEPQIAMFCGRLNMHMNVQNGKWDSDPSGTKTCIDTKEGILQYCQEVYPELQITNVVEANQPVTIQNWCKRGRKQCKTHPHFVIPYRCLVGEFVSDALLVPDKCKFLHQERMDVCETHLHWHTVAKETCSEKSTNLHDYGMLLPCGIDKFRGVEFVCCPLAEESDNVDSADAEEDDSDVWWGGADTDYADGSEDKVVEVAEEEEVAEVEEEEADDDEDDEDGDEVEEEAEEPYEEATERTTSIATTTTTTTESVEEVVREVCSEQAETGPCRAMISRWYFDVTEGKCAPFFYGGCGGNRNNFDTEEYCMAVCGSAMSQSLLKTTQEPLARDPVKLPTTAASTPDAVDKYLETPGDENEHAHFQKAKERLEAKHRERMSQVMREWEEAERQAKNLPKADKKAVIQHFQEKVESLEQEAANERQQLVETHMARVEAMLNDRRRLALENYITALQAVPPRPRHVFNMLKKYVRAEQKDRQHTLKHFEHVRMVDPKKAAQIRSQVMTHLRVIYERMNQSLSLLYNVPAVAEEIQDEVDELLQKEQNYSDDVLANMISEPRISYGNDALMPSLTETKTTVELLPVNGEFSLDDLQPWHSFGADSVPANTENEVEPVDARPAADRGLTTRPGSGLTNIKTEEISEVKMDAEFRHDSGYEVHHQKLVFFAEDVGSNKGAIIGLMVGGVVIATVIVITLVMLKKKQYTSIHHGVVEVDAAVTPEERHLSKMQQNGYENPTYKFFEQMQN

In the case of `O=C(Nc1ccccc1)c1cn(-c2ccc(C(O)(C(F)(F)F)C(F)(F)F)cc2)nn1`, the viability at 24 h, 40 µM [1] is reported as > 60% and the inhibition [2] is reported as “inactive”.

For `OC(c1ccc(NCc2cn(-c3ccccc3)nn2)cc1)(C(F)(F)F)C(F)(F)F`, the Activity (PC-12 [3]) was “Toxic”.

In the case of `COc1ccc(-n2cc(CNc3ccc(C(O)(C(F)(F)F)C(F)(F)F)cc3)nn2)cc1OC`, the viability at 24 h, 40 µM [1] is reported as > 60%, the inhibition [2] is reported as “Active” and the inhibition [4] is reported as < 50%.

For `Cc1ccc(-n2cc(CNc3ccc(C(O)(C(F)(F)F)C(F)(F)F)cc3)nn2)cc1C`, the viability at 24 h, 40 µM [1] was > 60% and the inhibition [2] was “inactive”.

For `Cc1ccc(-n2cc(C(=O)Nc3ccc(C(O)(C(F)(F)F)C(F)(F)F)cc3)nn2)cc1C`, the viability at 24 h, 40 µM [1] was > 60%, the inhibition [2] was “Active” and the inhibition [4] was < 50%. For the same compound, the Activity [5] was “Active”, the Activity [6] was “Active” and the Activity [7] was “Active”. The Activity (PC-12 [8]) was “Active”, the IC50 [9] was 4.6 µM and the Activity [10] was “Active”. For the same compound, the Activity [11] was “Active” and the Activity [12] was “Active”.

For `Cc1ccc(NC(=O)c2cn(-c3ccc(C(O)(C(F)(F)F)C(F)(F)F)cc3)nn2)cc1C`, the viability at 24 h, 40 µM [1] was > 60% and the inhibition [2] was “Active”.

In the case of `O=C(Nc1ccc(C(O)(C(F)(F)F)C(F)(F)F)cc1)c1cn(-c2ccccc2)nn1`, the Activity (PC-12 [3]) is reported as “Toxic”.
